G6PDH counter – L. mesenteroides G6PDH inhibitors, counter-screen for G6PDH-coupled screening assays, biochemical, Leuconostoc mesenteroides enzyme. Purified L. mesenteroides G6PDH, diaphorase/resazurin coupled fluorescence, 45 min. inhibition, % at 5 µM. 0.12% of 200,000 active
PfG6PD inh – PfG6PD enzyme inhibitors, primary screen, biochemical, fluorescence intensity, uHTS; inhibition, % at 20 µM; AID 504690, 2011; PfGluPho enzyme, NADPH resazurin-diaphorase fluorescence; glucose-6-phosphate dehydrogenase-6-phosphogluconolactonase (Plasmodium falciparum 3D7); 0.78% of 350,000 active;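 active means inhibition reaching at least a set limit at 20 µM in the primary screen, cut at about 59% in these data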;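 further: 0% = DMSO wells with substrate and 100% = DMSO wells lacking glucose-6-phosphate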
Diaph inh CS – diaphorase inhibitors and chemical oxidizers, primary screen, counter-screen for diaphorase-coupled primary assays, biochemical, uHTS, resorufin fluorescence; diaphorase resazurin-to-resorufin fluorescence, NADH, 16 min; bacterial (C. kluyveri) enzyme, not human; inhibition, % at 20 µM; 0.69% of 190,000 active; AID 1217, 2008;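 active means primary screen inhibition at 20 µM above a set limit, cut at about 50% in these data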;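 further: plate controls were DMSO with full reaction for no effect and wells lacking NADH for full effect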
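Assay system: diaphorase enzyme from Clostridium kluyveri. Quantity: enzyme working solution with 0.14 U/mL diaphorase. Schedule: reaction incubation of 16 min at room temperature. Technique: resorufin fluorescence, excitation 544 nm, emission 590 nm. Controls: No-NADH positive control and DMSO neutral control.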
DTT redox prof – compounds producing H2O2 with reducing agent – biochemical, NIH compound library profiling, artefact control for MLSCN library redox annotation, primary screen. 0.03% of 200,000 active. activation, % at 10 µM. DTT-dependent redox cycling H2O2, phenol red/HRP absorbance; 100% = 100 µM peroxide control, 0% = buffer;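 active means activation of at least 50% relative to the plate's high and low controls in the primary single-dose screen; inactive means activation below 50%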;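 further: compound incubated with DTT at 0.8 mM final as the reducing agent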
L major viab – Leishmania major promastigote growth inhibition, primary screen | Leishmania major promastigotes, resazurin fluorescence viability | inhibition, % at 10 µM | 9% of 200,000 active;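 further: promastigotes grown with compound for 44 hours at 28 °C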
Diaph act CS – compounds boosting diaphorase resazurin reduction – biochemical, uHTS, resorufin fluorescence, counter-screen for diaphorase-coupled primary assays, primary screen; 0.005% of 190,000 active; activation factor at 20 µM; Diaphorase/resazurin coupled assay, 16 min; hits give high values; 1 = vehicle wells, 0 = NADH-free wells;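 active means diaphorase activity raised at least twofold by the compound at 20 µM; inactive means activation factor below 2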
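Assay system: bacterial diaphorase enzyme (C. kluyveri) / Input: enzyme 0.07 U/mL final / Medium: 50 mM HEPES pH 7.4 with 4.542 mM MgCl2, 0.005% Tween 20 / Doses: single compound dose of 20 µM, 1% DMSO final / Incubation: 16 min enzyme reaction, ambient temperature / Signal: fluorescence, excitation 544 nm and emission 590 nm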
* = called active by the depositor; . = no result shown. This is one part of a sample in which hits are shown more often than they occur. Unless noted, no stated cut-off is given here; in the data, active means inhibition above about 50%; inactive means the rest.

SMILES	G6PDH counter	PfG6PD inh	Diaph inh CS	DTT redox prof	L major viab	Diaph act CS
COC(=O)N/N=C/c1ccc([N+](=O)[O-])o1	6.0	7.1	6.9	0.3	99.2*	0.9
Cc1ccc(OCC(=O)N/N=C\c2c(C)n(C)c3ccccc23)c([N+](=O)[O-])c1	3.5	1.1	10.2	-4.3	10.1	0.9
CC(=O)NC(c1cccc([N+](=O)[O-])c1)c1c(OC(C)=O)ccc2ccccc12 (stereo not given)	.	-6.3	.	-0.2	71.4*	.
Cc1ccc(/C=C2\C(=O)Nc3ccccc32)o1	-2.4	44.7	12.0	0.5	99.4*	0.9
Cc1ccc([N+](=O)[O-])cc1-c1ccc(/C=C(\C#N)c2[nH]nc(N)c2C#N)o1	-10.7	-5.7	17.4	-0.5	74.6*	0.8
Cc1onc(-c2ccccc2)c1C(=O)NC(=S)NNC(=O)c1ccc(O)cc1O	-5.7	-42.2	26.1	0.0	91.9*	0.7
CCCN1CCC(NC(=S)Nc2cccc(Cl)c2Cl)CC1	2.7	3.2	-1.8	0.0	81.5*	1
COCC(CN1CCN(C2=NS(=O)(=O)c3ccccc32)CC1)OC(=O)c1ccccc1 (stereo not given)	.	-11.8	.	.	.	.
COc1cc(/C=C/C(=O)c2ccc(C)cc2)ccc1OCC#N	11.5	14.4	11.3	0.1	97.8*	0.9
Cc1cc(=O)c2c([nH]1)c(C)cc1[nH]c(C)c(C)c12	.	14.2	.	.	.	.
O=S(=O)(NCC1CCC(NS(=O)(=O)c2c(F)cccc2F)CC1)c1ccc2c(c1)OCCO2 (stereo not given)	.	-3.7	.	.	.	.
N#Cc1c(N2CCCC(O)C2)nc(N)c2c(N)nc3c(c12)CC(=O)N3C12CC3CC(CC(C3)C1)C2 (stereo not given)	49.7	-2.8	55.4*	-7.4	99.1*	0.4
Cc1csc(SCC(=O)Nc2sc3c(c2C#N)CCC3)n1	-0.8	-15.4	21.9	2.8	99.4*	0.8
Cc1ccc(C(C(=O)Nc2ccc3c(c2)OCO3)N(C)C(=O)Cc2c[nH]c3ccccc23)cc1 (stereo not given)	9.7	7.2	27.9	-0.5	69.6*	0.7
Cc1ccc(C)c2[nH]c(=O)c(CN(Cc3ccco3)C(=S)NCC3CCCO3)cc12 (stereo not given)	7.9	25.1	37.0	0.0	58.6*	0.6
C/C=C/c1ccc(OCCCCN2CCN(CC)CC2)c(OC)c1	2.8	2.3	6.3	-0.9	86.0*	0.9
COc1ccccc1N1CCN(c2ccc3ccccc3n2)CC1	.	15.3	.	.	.	.
COC(=O)c1ccc(COc2cccc3c2OC(C)(C)C3)cc1	.	7.5	.	.	.	.
O=C(NNc1nc2ccccc2s1)c1ccc(F)cc1	1.4	3.2	9.1	-0.9	8.2	0.9
CN(C(=O)c1ccc(NC(=O)Cc2ccc(NC(=O)C3CCCN(C(=O)C4CC4)C3)cc2)cc1)C1CC1 (stereo not given)	.	-18.8	.	.	.	.
CN(C)/C=N/c1ncn(-c2ncc(C(F)(F)F)cc2Cl)n1	4.1	-0.1	-0.6	-1.7	-6.3	1
O=C1C(NS(=O)(=O)c2cccs2)=C(N2CCN(Cc3ccccc3)CC2)C(=O)c2ccccc21	.	13.3	.	.	.	.
COc1ccc(C2C(C#N)=C3NC(=O)c4c(sc5c4CCCCC5)N3C3=C2C(=O)CC(C)(C)C3)cc1 (stereo not given)	-3.4	-8.4	23.8	-9.2	88.1*	0.8
CS(=O)(=O)c1ccccc1-c1nnc(NC(=O)c2ccc(S(=O)(=O)N3CCCC3)cc2)o1	.	-22.5	.	.	.	.
Cc1cccc(C)c1NC(=O)CN(C)C(=O)C1=COCCO1	.	3.4	.	.	.	.
SMILES	G6PDH counter	PfG6PD inh	Diaph inh CS	DTT redox prof	L major viab	Diaph act CS
CCOC(=O)c1c(N)n(CCOC(=O)c2cccs2)c2nc3ccccc3nc12	10.6	20.7	15.6	0.7	60.3*	0.8
COc1cccc2c1C(=O)c1c(O)c3c(c(O)c1C2=O)C[C@@](O)(C(=O)CO)C[C@@H]3O[C@H]1C[C@H](N)[C@H](O)[C@H](C)O1	21.2	23.7	15.1	13.2	100.2*	0.8
O=c1c(Cl)c(NCc2ccccc2Cl)cnn1C12CC3CC(CC(C3)C1)C2	-13.0	-3.3	16.6	0.2	83.5*	0.8
COc1ccccc1CNC(=O)COC(=O)CCN=C1NS(=O)(=O)c2ccccc21	.	11.2	.	.	.	.
COC(=O)c1cc2c(=O)n3ccccc3nc2n(Cc2cccnc2)c1=N	.	-13.1	.	2.4	18.7	.
COCCNc1nnc(SCC(=O)Nc2sc3c(c2C(=O)c2ccccc2)CCCC3)s1	-15.3	0.0	16.1	0.3	7.2	0.8
Cc1nn(-c2ccccc2)c(Cl)c1/C=C1\SC(=S)N(C)C1=O	3.6	-11.1	3.8	1.6	53.3*	1
C=CCn1c(=NC(=O)c2ccc(S(=O)(=O)N3CCc4ccccc4C3)cc2)sc2cc(S(N)(=O)=O)ccc21	0.3	1.7	20.0	0.3	9.4	0.8
S=C(Nc1ccc(Cl)cc1Cl)NC1CCN(Cc2ccccc2)CC1	6.2	-2.7	6.2	0.3	92.4*	0.9
Cc1ccccc1OCC(O)Cn1c2ccccc2c2ccccc21 (stereo not given)	-3.8	37.0	23.7	1.9	91.2*	0.8
O=C(CSc1ncnc2ccccc12)Nc1ccc(N2CCOCC2)cc1	3.8	.	13.3	-0.4	4.7	0.9
CC(C)(C)OC(=O)COc1cc(OCC(=O)OC(C)(C)C)c2c(=O)cc(-c3ccccc3)oc2c1	11.2	18.1	22.7	0.3	50.3*	0.8
Nc1nc(-c2ccc(Cl)cc2)c(N=Nc2ccc(S(=O)(=O)N3CCOCC3)cc2)s1	0.1	2.2	9.4	0.8	73.8*	0.9
Cc1cc(C)cc(OC(=O)COc2ccccc2C)c1	.	3.4	.	.	.	.
COc1ccccc1-c1ccc2c(c1)O[C@@H](CN(C)C(=O)c1ccncc1)[C@H](C)CN([C@@H](C)CO)S2(=O)=O	.	7.0	.	.	.	.
c1ccc2c(c1)[nH]c1c(N3CCSCC3)ncnc12	.	-3.5	.	0.3	86.0*	.
CCOC(=O)N1CCN(CC(O)COc2ccccc2C(C)(C)C)CC1 (stereo not given)	10.8	-2.9	19.7	-0.4	-0.1	0.8
Cc1cc(C)nc(SCc2ccc(F)cc2)n1	13.9	-16.7	9.6	0.0	-6.2	0.9
C=CCN(Cc1nc(-c2ccccc2)no1)C(=O)c1ccco1	.	9.2	.	.	.	.
O=c1[nH]c2cc([N+](=O)[O-])c([N+](=O)[O-])cc2[nH]c1=O	11.7	-8.3	11.3	-0.6	4.3	0.9
OCCNCc1cc(Br)ccc1OCc1ccc(F)cc1	13.7	-2.1	4.9	-0.3	49.6	1
